Source: PubChem
Shown are actives, neighbours in structure and some others; about 2.4% of the full set was active somewhere.
TMEM16A act – activators or potentiators of mouse TMEM16A chloride channel. Q8BHY3. actives 0.3% (n = 340,000). HEK293 TMEM16A/YFP-H148Q/I152L, iodide quench fluorescence; hits give low values. B-score at 10 µM;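 active = fluorescence-ratio B-score plate-corrected deviation score at least 3 library SD below zero, with starting fluorescence score within 5 deviations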;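 note: channel opened by trigger with iodide after compound preincubation; score built on the fluorescence ratio of max minus min over baseline; more negative score means more quench and so TMEM16A activation or potentiation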
UBC13 inh – inhibitors of human UBC13 polyubiquitin chain formation; TR-FRET; AID 485273; inhibition, % at 20 µM; actives 0.47% (n = 330,000); in the data active = inhibition above about 45%, passing the limit was not always enough
Target sequence (P61088 whole entry, looked up): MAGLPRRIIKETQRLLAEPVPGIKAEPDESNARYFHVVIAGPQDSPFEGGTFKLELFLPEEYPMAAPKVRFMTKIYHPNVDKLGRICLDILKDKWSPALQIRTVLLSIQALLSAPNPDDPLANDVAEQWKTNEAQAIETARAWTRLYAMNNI
ANO1 block – mouse TMEM16A channel inhibition, primary screen; Q8BHY3; actives 1.2% (n = 310,000); AID 588511; HEK293 TMEM16A/YFP iodide influx fluorescence, ionomycin; normalized B-score (activity score, 25-100; higher = stronger inhibition) at 10 µM;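 active = ratio plate-corrected score three or more library SD toward inhibition, starting fluorescence score within five deviations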;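 note: score derived from kinetic fluorescence span divided by baseline fluorescence per well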
FID counter – fluorescent intercalator displacement, NS3 helicase counter-screen. DNA fluorescent intercalator displacement, fluorescence. inhibition, % at 7.9 µM. actives 0.17% (n = 290,000). AID 1845; in the data active = inhibition above about 37%;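 note: higher means more ethidium bromide displaced from hairpin DNA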
Apaf1 inhib – human Apaf-1 inhibition | O14727 | reconstituted apoptosome caspase-3 activity, DEVD-Rh110 fluorescence | actives 0.71% (n = 330,000) | inhibition, % at 20 µM; active = inhibition of at least 40% at 20 µM
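System – cell-free apoptosome with Apaf-1, procaspase-3 and caspase-9 · Buffer or medium – pH 7.5 Hepes buffer with CHAPS, BSA, DTT · Also added – cytochrome c with DEVD-Rh110 · Times – 30 min compound preincubation, 50 min activation, room temperature · Technique – Rh110 fluorescence intensity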
TMEM16A reconf – TMEM16A (mouse) chloride channel inhibition, re-confirmation. actives 39% (n = 2,300). HEK293 TMEM16A/YFP-H148Q, iodide quench fluorescence; ionomycin added to raise cell calcium. shares compounds with ANO1 block. inhibition, % at 10 µM;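 active = mean duplicate percent inhibition, scaled so buffer wells are 0 and the reference blocker 100, over three buffer SD above buffer mean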
TMEM16A Ca cntr – calcium mobilization counter-screen hit for TMEM16A inhibitor series | calcium response (% of ionomycin), % at 10 µM | AID 652231 | TMEM16A/YFP HEK293, Fluo4 calcium mobilization | actives 2% (n = 2,300) | shares compounds with ANO1 block;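 active = duplicate-averaged calcium signal over 20% of the ionomycin maximum, relative to buffer baseline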;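 note: each well's signal is peak minus trough fluorescence divided by its pre-addition baseline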
YFP-HEK293 quench – counter-screen for TMEM16A inhibitors: effect in parental YFP-HEK293 cells; shares compounds with ANO1 block; iodide YFP quench, ionomycin; YFP ratio F(max-min)/F0 at 10 µM; 2,300 tested, under 10 active; AID 652233;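 active = yellow fluorescent protein signal ratio exceeding the buffer control mean by over 5 SD of those controls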;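 note: ratio is mean of duplicate wells from kinetic YFP trace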
ClC-1 rat inh – blocks the rat ClC-1 voltage-dependent chloride channel; shares compounds with ANO1 block; CHO ClC-1-YFP, iodide influx fluorescence quench; iodide control reads 0, buffer control 100; ratio percent, % at 10 µM; 2,300 tested, under 10 active; AID 652236;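 active = duplicate-mean ratio percent above the mean of iodide-only control wells, which defines zero, plus 5 of their SD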;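 note: higher percent means stronger block of ClC-1 iodide influx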
Of the large screens only hits and unclear results are named; the others gave an inactive call (follow-up assays come after a bar, where shown).

Cc1c(CCOC(=O)C23CC4CC(CC(C)(C4)C2)C3)sc[n+]1Cc1ccccc1	none
S=C(Nc1cccc(Cl)c1)N(CCCN1CCCC1)Cc1cccn1Cc1ccc(Cl)cc1	none
Cc1cc(C(=O)COc2ccc(-c3nnco3)cc2)c(C)n1Cc1ccccc1	ANO1 block 100 | TMEM16A reconf 18% | TMEM16A Ca cntr inactive | YFP-HEK293 quench inactive | ClC-1 rat inh inactive
CCCc1nc2c(sc3nc4c(cc32)COC(C)(C)C4)c(=O)n1Cc1ccco1	ANO1 block 25 | TMEM16A reconf 47% | TMEM16A Ca cntr inactive | YFP-HEK293 quench inactive | ClC-1 rat inh inactive
CC(C)NC(=O)N(C)C[C@H]1Oc2ccc(NC(=O)Nc3ccccc3)cc2C(=O)N([C@@H](C)CO)C[C@@H]1C	none (no result: ANO1 block, FID counter)
Cc1ccsc1C(=O)OCC(=O)N1CC(C)CC(C)C1 (stereo not drawn)	none (no result: ANO1 block, FID counter)
COc1cccc(C(=O)Nc2cccc(-c3nnc(-c4ccco4)o3)c2)c1	ANO1 block 25 | TMEM16A reconf 23% | TMEM16A Ca cntr inactive | YFP-HEK293 quench inactive | ClC-1 rat inh inactive
Oc1c(C=Nc2cccc3cccnc23)sc2ccccc12	none (no result: TMEM16A act)
COc1ccc(S(=O)(=O)Nc2ccccc2C(F)(F)F)cc1	ANO1 block 100 | TMEM16A reconf inactive | TMEM16A Ca cntr inactive | YFP-HEK293 quench inactive | ClC-1 rat inh inactive
O=C(c1ccc(Cl)cc1)n1c(NCc2ccccc2)n[nH]c1=S	none
COCc1cc(=O)[nH]c(Nc2nc(C)c3ccccc3n2)n1	none
Cc1ccnc(NC(=O)C2CC(=O)N(c3ccc4c(c3)OCCO4)C2)c1 (stereo not drawn)	none
COc1ccc(CN(C)C(=O)c2cccc(Oc3ccccc3)c2)c(OC)c1OC	ANO1 block 25 | TMEM16A reconf 32% | TMEM16A Ca cntr inactive | YFP-HEK293 quench inactive | ClC-1 rat inh inactive
O=C(Cn1c(=O)n(-c2cccc(C(F)(F)F)c2)c(=O)c2sccc21)NCC1CCCO1 (stereo not drawn)	ANO1 block 25 | TMEM16A reconf inactive | TMEM16A Ca cntr inactive | YFP-HEK293 quench inactive | ClC-1 rat inh inactive
O=c1cc(C(F)(F)F)[nH]c2ccc(OC(F)(F)F)cc12	ANO1 block 100 | TMEM16A reconf 43% | TMEM16A Ca cntr inactive | YFP-HEK293 quench inactive | ClC-1 rat inh inactive
O=C(OCc1ccccc1Cl)c1cccnc1Cl	none
CCN(Cc1ccccc1)C(=O)CCS(=O)(=O)c1ccc2c(c1)NC(=O)CO2	none
Cc1ccc(-c2noc(CCCC(=O)NC3CCCCC3)n2)cc1	ANO1 block 25 | TMEM16A reconf inactive | TMEM16A Ca cntr inactive | YFP-HEK293 quench inactive | ClC-1 rat inh inactive
CCO[C@@H]1OC(C(=O)NCc2ccccc2)=C[C@H](c2ccc(C(F)(F)F)cc2)[C@H]1CCCO	none
CCS(=O)(=O)c1ccc(N=Nc2ccc(O)c3ncccc23)c(OC)c1	none (no result: ANO1 block)
COc1ccc(C2=NCC(CSc3nccc(=O)[nH]3)S2)cc1 (stereo not drawn)	none
CCCc1cc(C(=O)Nc2ccc(C(=O)c3ccccc3)cc2)n(C)n1	ANO1 block 100 | TMEM16A reconf 40% | TMEM16A Ca cntr inactive | YFP-HEK293 quench inactive | ClC-1 rat inh inactive
CCOC(=O)C1CCN(c2c(NCCN3CCCCC3C)c(=O)c2=O)CC1 (stereo not drawn)	ANO1 block 100 | TMEM16A reconf inactive | TMEM16A Ca cntr inactive | YFP-HEK293 quench inactive | ClC-1 rat inh inactive
CCN(CC)CCN(C(=O)c1ccc2c(c1)CCCC2)c1nc2ccc(F)cc2s1	none
CCOC(=O)c1c(NC(=O)CSc2nc3ccccc3o2)sc(C(C)=O)c1C	ANO1 block 100 | TMEM16A reconf 22% | TMEM16A Ca cntr inactive | YFP-HEK293 quench inactive | ClC-1 rat inh inactive
Cc1ccc(CNC(=O)c2ccc(N3CCC4(CC3)CC(c3ccccc3)=NO4)c(NC(=O)c3ccc(Cl)c([N+](=O)[O-])c3)c2)cc1	none (no result: FID counter)
Fc1cccc(Cl)c1-c1nnc2ccc3ccccc3n12	ANO1 block 25 | TMEM16A reconf inactive | TMEM16A Ca cntr inactive | YFP-HEK293 quench inactive | ClC-1 rat inh inactive
Cc1ccc(C)n1-n1c(C)nc2sc(-c3ccccc3)cc2c1=O	ANO1 block 100 | TMEM16A reconf inactive | TMEM16A Ca cntr inactive | YFP-HEK293 quench inactive | ClC-1 rat inh inactive
Cc1nc(-c2ccc(S(=O)(=O)Nc3ccc(Br)cc3Cl)s2)cs1	ANO1 block 100 | TMEM16A reconf 34% | TMEM16A Ca cntr inactive | YFP-HEK293 quench inactive | ClC-1 rat inh inactive
Cc1ccc(NC(=O)Cc2ccc(Cl)c(Cl)c2)cc1S(=O)(=O)N(C)C	ANO1 block 25 | TMEM16A reconf 16.5% | TMEM16A Ca cntr inactive | YFP-HEK293 quench inactive | ClC-1 rat inh inactive
NC(=O)Cn1nnc(-c2ccc(NC(=O)c3ccc(F)cc3)cc2)n1	none
CC(C)c1ccc(N(CC(=O)NC2CCCCC2)C(=O)CCC(=O)Nc2ccccn2)cc1	none
N#Cc1nc(Cc2cccc3ccccc23)oc1NCc1ccc(F)cc1	ANO1 block 100 | TMEM16A reconf inactive | TMEM16A Ca cntr inactive | YFP-HEK293 quench inactive | ClC-1 rat inh inactive
Cc1ccc(NCC(=O)c2ccccc2)cc1Cl	none
CN1CCN(/C=N/c2c(C#N)cnn2Cc2ccccc2)CC1	ANO1 block 25 | TMEM16A reconf inactive | TMEM16A Ca cntr inactive | YFP-HEK293 quench inactive | ClC-1 rat inh inactive
NS(=O)(=O)c1ccc(CCNC(=O)COC(=O)c2ccc([N+](=O)[O-])o2)cc1	none (no result: ANO1 block, FID counter)
O=C(CSc1nnc(-c2ccncc2)n1Cc1ccco1)Nc1nc(-c2ccccc2)cs1	ANO1 block 25 | TMEM16A reconf 30.5% | TMEM16A Ca cntr inactive | YFP-HEK293 quench inactive | ClC-1 rat inh inactive
CCCCn1c(SCc2nc3ccccc3s2)nc2cc(S(N)(=O)=O)ccc21	ANO1 block 25 | TMEM16A reconf inactive | TMEM16A Ca cntr inactive | YFP-HEK293 quench inactive | ClC-1 rat inh inactive
COc1ccc(N(CC(=O)NCCSCc2ccc(C)cc2)S(=O)(=O)c2ccccc2)cc1	ANO1 block 25 | TMEM16A reconf inactive | TMEM16A Ca cntr inactive | YFP-HEK293 quench inactive | ClC-1 rat inh inactive
COCCCNc1nc2ccccc2nc1NS(=O)(=O)c1ccc(Cl)cc1	none
CC1CCCCC12NC(=O)N(CC(=O)NCCc1c[nH]c3ccccc13)C2=O (stereo not drawn)	none (no result: ANO1 block, FID counter)
COc1ccc(CNC(=O)C(=O)NCCC2CCCCN2S(=O)(=O)c2cccs2)cc1 (stereo not drawn)	none (no result: FID counter)
CNC(=O)c1c(NC(=O)c2ccc(S(=O)(=O)N3CCCc4ccccc43)cc2)sc2c1CCN(C)C2	none | TMEM16A reconf inactive | TMEM16A Ca cntr inactive | YFP-HEK293 quench inactive | ClC-1 rat inh inactive
COc1ccc(-c2cc(C(=O)Nc3c(F)cc(F)cc3Br)no2)cc1	none
